According to ChEMBL document CHEMBL4177768, “Synthesis and Biological Evaluation of Derivatives of Indoline as Highly Potent Antioxidant and Anti-inflammatory Agents” (J Med Chem, 2018):
Activity calls are given as the source filed them. The rule behind the calls is not given here.

How the values were obtained:
RAW264.7 [1] = assay: Cytoprotective activity against H2O2-induced oxidative stress in mouse RAW264.7 cells assessed as decrease in caspase-3 activity at 1 pM incubated for 4 hrs prior to H2O2 addition measured after 90 mins by caspase-GloR reagent-based luminescence assay relative to control; assay type: functional
Procedure, shortened: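 RAW 264.7 macrophages were pretreated with compound (1 pM or 1 nM) 4 h before H2O2 100 µM. Medium was replaced with fresh DMEM after 90 min and plates were incubated overnight. Caspase-Glo 3/7 reagent was added and luminescence read after 30 min at room temperature. Mean ± SD, 4-6 replicates.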

RAW264.7 [2] = assay: Antiinflammatory activity in mouse RAW264.7 cells assessed as reduction in LPS-induced TNF-alpha production at 1 nM incubated for 2 hrs prior to LPS challenge measured after 8 hrs by ELISA; assay type: functional
Procedure, shortened: (§1)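 RAW 264.7 macrophages were plated at 1×10^5 per well, grown overnight and washed with PBS. Compounds in water (final 1 pM-100 nM, medium with 2% FCS) were added 2 h at 37 °C before E. coli 0111:B4 LPS, 2.5 µg/mL. TNF-α was sampled at 8 h; IL-6 and nitrite (Griess) at 24 h. ELISA was used for cytokines. Values are % of the LPS + medium value in each experiment. Budesonide was the reference. 2-3 experiments, 6 wells per concentration.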

RAW264.7 [3] = assay: Antiinflammatory activity in mouse RAW264.7 cells assessed as reduction in LPS-induced nitric oxide production at 1 pM to 100 nM incubated for 2 hrs prior to LPS challenge measured after 24 hrs by Griess assay; assay type: functional, cell-based; procedure, shortened: as §1
RAW264.7 [4] = assay: Antiinflammatory activity in mouse RAW264.7 cells assessed as reduction in LPS-induced TNF-alpha production at 1 pM to 100 nM incubated for 2 hrs prior to LPS challenge measured after 8 hrs by ELISA; assay type: functional, cell-based; procedure, shortened: as §1
RAW264.7 [5] = assay: Antiinflammatory activity in mouse RAW264.7 cells assessed as reduction in LPS-induced IL-6 production at 1 nM incubated for 2 hrs prior to LPS challenge measured after 24 hrs by ELISA; assay type: functional; procedure, shortened: as §1
RAW264.7 [6] = assay: Antiinflammatory activity in mouse RAW264.7 cells assessed as reduction in LPS-induced TNF-alpha production at 100 pM incubated for 2 hrs prior to LPS challenge measured after 8 hrs by ELISA; assay type: functional; procedure, shortened: as §1
RAW264.7 [7] = assay: Antiinflammatory activity in mouse RAW264.7 cells assessed as reduction in LPS-induced nitric oxide production at 1 nM incubated for 2 hrs prior to LPS challenge measured after 24 hrs by Griess assay; assay type: functional; procedure, shortened: as §1
RAW264.7 [8] = assay: Antiinflammatory activity in mouse RAW264.7 cells assessed as reduction in LPS-induced IL-6 production at 100 pM incubated for 2 hrs prior to LPS challenge measured after 24 hrs by ELISA; assay type: functional; procedure, shortened: as §1
RAW264.7 [9] = assay: Antiinflammatory activity in mouse RAW264.7 cells assessed as reduction in LPS-induced nitric oxide production at 100 pM incubated for 2 hrs prior to LPS challenge measured after 24 hrs by Griess assay; assay type: functional; procedure, shortened: as §1
RAW264.7 [10] = assay: Cytoprotective activity against H2O2-induced oxidative stress in mouse RAW264.7 cells assessed as decrease in LDH release at 1 pM incubated for 2 hrs prior to H2O2 addition by colorimetric assay relative to control; assay type: functional; set-up: scale not given: the % may be the effect or the level left
Procedure, shortened: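 RAW 264.7 cells were seeded and pretreated with compound before H2O2 100 µM, in serum-free medium. Collected medium was centrifuged and incubated with reaction mix 30 min at room temperature. LDH was measured as NADH formation by colorimetric read at 490 nm. n = 8-10 replicates per concentration.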

RAW264.7 [11] = assay: Cytoprotective activity against H2O2-induced oxidative stress in mouse RAW264.7 cells assessed as cell viability at 1 nM incubated for 2 hrs prior to H2O2 addition measured after 24 hrs by MTT assay (reference value: 68 to 72.8%); assay type: functional; details: read-out: Activity
RAW264.7 [12] = assay: Cytoprotective activity against H2O2-induced oxidative stress in mouse RAW264.7 cells assessed as decrease in LDH release at 1 pM incubated for 2 hrs prior to H2O2 addition by colorimetric assay relative to control; set-up: scale not given: the % may be the effect or the level left
Mus musculus [13] = assay: Acute toxicity in Balb/C mouse assessed as change in activity at 100 umol/kg, sc measured over 72 hrs; assay type: organism-based; details: in vivo
Procedure, shortened: (§2)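 Male Balb/C mice, 24-28 g, groups of 3; single sc injection of compound at 100 μmoles/kg or saline (1 mL/100 g). Food and water intake, body weight and general activity monitored over 72 h against saline-injected animals.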

Mus musculus [14] = assay: Antiinflammatory activity in Balb/C mouse assessed as reduction in LPS-induced IL6 production in liver at 0.1 to 10 umol/kg, sc administered LPS 15 mins post compound treatment measured after 4 hrs by ELISA; assay type: functional, organism-based
Mus musculus [15] = assay: Acute toxicity in Balb/C mouse assessed as change in food intake at 100 umol/kg, sc measured over 72 hrs; assay type: organism-based; details: in vivo; procedure, shortened: as §2
Mus musculus [16] = assay: Acute toxicity in Balb/C mouse assessed as change in water intake at 100 umol/kg, sc measured over 72 hrs; assay type: organism-based; details: in vivo; procedure, shortened: as §2
Mus musculus [17] = assay: Acute toxicity in Balb/C mouse assessed as change in body weight at 100 umol/kg, sc measured over 72 hrs; assay type: organism-based; details: in vivo; procedure, shortened: as §2
RAW264.7 [18] = assay: Cytoprotective activity against H2O2-induced oxidative stress in mouse RAW264.7 cells assessed as cell viability at 1 pM incubated for 2 hrs prior to H2O2 addition measured after 24 hrs by MTT assay (reference value: 68 to 72.8%); assay type: functional; details: read-out: Activity
Mus musculus [19] = assay: Antiinflammatory activity in Balb/C mouse assessed as reduction in LPS-induced TNF-alpha production in plasma at 0.1 umol/kg, sc administered LPS 15 mins post compound treatment measured after 4 hrs by ELISA; assay type: functional, organism-based
Procedure, shortened: (§3)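 Male Balb/C mice, 7-8 weeks old, given compound sc (0.1, 1 or 10 µmoles/kg) or saline. LPS 10 mg/kg was given ip 15 min later, and mice were killed 4 h after that. Spleens were homogenized in PBS with protease inhibitor and centrifuged at 14,000 g, 4 °C. Cytokines in plasma and tissue supernatants were measured by ELISA, with protein by BCA. Dexamethasone 5.6 µmoles/kg was the reference. n = 8-10 mice per treatment.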

Mus musculus [20] = assay: Antiinflammatory activity in Balb/C mouse assessed as reduction in LPS-induced IL6 production in plasma at 0.1 umol/kg, sc administered LPS 15 mins post compound treatment measured after 4 hrs by ELISA; assay type: functional, organism-based; procedure, shortened: as §3
Mus musculus [21] = assay: Antiinflammatory activity in Balb/C mouse assessed as reduction in LPS-induced TNF-alpha production in spleen at 0.1 umol/kg, sc administered LPS 15 mins post compound treatment measured after 4 hrs by ELISA; assay type: functional, organism-based; procedure, shortened: as §3
Mus musculus [22] = assay: Antiinflammatory activity in Balb/C mouse assessed as reduction in LPS-induced IL6 production in spleen at 0.1 umol/kg, sc administered LPS 15 mins post compound treatment measured after 4 hrs by ELISA; assay type: functional, organism-based; procedure, shortened: as §3
Mus musculus [23] = assay: Antiinflammatory activity in Balb/C mouse assessed as reduction in LPS-induced IL6 production in brain at 0.1 umol/kg, sc administered LPS 15 mins post compound treatment measured after 4 hrs by ELISA; assay type: functional, organism-based
RAW264.7 [24] = assay: Antiinflammatory activity in mouse RAW264.7 cells assessed as reduction in LPS-induced nitric oxide production at 10 pM incubated for 2 hrs prior to LPS challenge measured after 24 hrs by Griess assay; assay type: functional; set-up: scale not given: the % may be the effect or the level left; procedure, shortened: as §1
RAW264.7 [25] = assay: Antiinflammatory activity in mouse RAW264.7 cells assessed as reduction in LPS-induced IL-6 production at 10 pM incubated for 2 hrs prior to LPS challenge measured after 24 hrs by ELISA; assay type: functional; set-up: scale not given: the % may be the effect or the level left; procedure, shortened: as §1
RAW264.7 [26] = assay: Antiinflammatory activity in mouse RAW264.7 cells assessed as reduction in LPS-induced TNF-alpha production at 10 pM incubated for 2 hrs prior to LPS challenge measured after 8 hrs by ELISA; assay type: functional; set-up: scale not given: the % may be the effect or the level left; procedure, shortened: as §1
Mus musculus [27] = assay: Antiinflammatory activity in Balb/C mouse assessed as reduction in LPS-induced IL6 production in brain at 0.1 to 10 umol/kg, sc administered LPS 15 mins post compound treatment measured after 4 hrs by ELISA; assay type: functional, organism-based
Mus musculus [28] = assay: Antiinflammatory activity in Balb/C mouse assessed as reduction in LPS-induced IL6 production in spleen at 0.1 to 10 umol/kg, sc administered LPS 15 mins post compound treatment measured after 4 hrs by ELISA; assay type: functional, organism-based; procedure, shortened: as §3
Mus musculus [29] = assay: Antiinflammatory activity in Balb/C mouse assessed as reduction in LPS-induced TNF-alpha production in plasma at 0.1 to 10 umol/kg, sc administered LPS 15 mins post compound treatment measured after 4 hrs by ELISA; assay type: functional, organism-based; procedure, shortened: as §3
Mus musculus [30] = assay: Antiinflammatory activity in Balb/C mouse assessed as reduction in LPS-induced IL6 production in plasma at 0.1 to 10 umol/kg, sc administered LPS 15 mins post compound treatment measured after 4 hrs by ELISA; assay type: functional, organism-based; procedure, shortened: as §3
Mus musculus [31] = assay: Antiinflammatory activity in Balb/C mouse assessed as reduction in LPS-induced TNF-alpha production in spleen at 0.1 to 10 umol/kg, sc administered LPS 15 mins post compound treatment measured after 4 hrs by ELISA; assay type: functional, organism-based; procedure, shortened: as §3
[32] = Cytotoxicity against mouse RAW264.7 cells assessed as cell viability at 10^-8 M after 24 hrs by MTT assay relative to control; assay type: cell-based; details: read-out: Activity
Procedure, shortened: (§4)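 RAW 264.7 cells, seeded at 1×10^4 cells/mL and incubated 24 h, were exposed to compound from 1 pM to 100 nM. Viability was read by MTT (final 0.5 mg/mL, 1 h at 37 °C), with formazan dissolved in DMSO and OD at 570 nm. Results are compared with medium-only cells.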

[33] = Cytotoxicity against mouse RAW264.7 cells assessed as cell viability at 10^-7 M after 24 hrs by MTT assay relative to control; assay type: cell-based; details: read-out: Activity; procedure, shortened: as §4
[34] = Cytotoxicity against mouse RAW264.7 cells assessed as cell viability at 10^-9 M after 24 hrs by MTT assay relative to control; assay type: cell-based; details: read-out: Activity; procedure, shortened: as §4
[35] = Cytotoxicity against mouse RAW264.7 cells assessed as cell viability at 10^-11 M after 24 hrs by MTT assay relative to control; assay type: cell-based; details: read-out: Activity; procedure, shortened: as §4
[36] = Cytotoxicity against mouse RAW264.7 cells assessed as cell viability at 10^-10 M after 24 hrs by MTT assay relative to control; assay type: cell-based; details: read-out: Activity; procedure, shortened: as §4
[37] = Cytotoxicity against mouse RAW264.7 cells assessed as cell viability at 10^-12 M after 24 hrs by MTT assay relative to control; assay type: cell-based; details: read-out: Activity; procedure, shortened: as §4

Compound | Activity (RAW264.7 [1]) | Activity (RAW264.7 [2]) | Activity (RAW264.7 [3]) | Activity (RAW264.7 [4]) | Activity (RAW264.7 [5]) | Activity (RAW264.7 [7]) | Activity (RAW264.7 [8]) | Activity (RAW264.7 [9]) | Activity (RAW264.7 [10]) [%] | Activity (RAW264.7 [12]) [%] | Activity (Mus musculus [13]) | Activity (Mus musculus [14]) | Activity (Mus musculus [15]) | Activity (Mus musculus [16]) | Activity (Mus musculus [17]) | viability at 1 pM (RAW264.7 [18]) [%] | further results
Cl.NCCCN1CCc2ccccc21 | inactive | Active | Active | Active | Active | Active | Active | Active | 16 | 16 | – | – | – | – | – | – | Activity (RAW264.7 [6]): Active; viability at 0.001 µM (RAW264.7 [11]): 91.9%
CC(C)NC(=O)CCN1CCc2ccccc21.Cl | – | – | – | – | – | – | 50% | 50% | 16 | 16 | Non-Toxic | inactive | Non-Toxic | Non-Toxic | Non-Toxic | 93.7 | Activity (Mus musculus [19]): Active; Activity (Mus musculus [20]): Active; Activity (Mus musculus [21]): Active; Activity (Mus musculus [22]): Active; Activity (Mus musculus [23]): Active; Activity (RAW264.7 [24]): 50%; Activity (RAW264.7 [25]): 50%; Activity (RAW264.7 [26]): 50%
CC(C)NCCCN1CCc2ccccc21.Cl.Cl | 60% | 50% | Dose-dependent effect | Dose-dependent effect | 50% | 50% | – | – | 16 | 16 | Non-Toxic | Dose-dependent effect | Non-Toxic | Non-Toxic | Non-Toxic | 98.5 | Activity (Mus musculus [27]): Dose-dependent effect; Activity (Mus musculus [28]): Dose-dependent effect; Activity (Mus musculus [29]): Dose-dependent effect; Activity (Mus musculus [30]): Dose-dependent effect; Activity (Mus musculus [31]): Dose-dependent effect; viability at 24 h, 0.01 µM [32]: 90.9%; viability at 24 h, 0.1 µM [33]: 91.9%; viability at 24 h, 0.001 µM [34]: 92.1%; viability at 24 h, 1e-05 µM [35]: 102%; viability at 24 h, 0.0001 µM [36]: 99.2%; viability at 24 h, 1e-06 µM [37]: 93.3%
